From PMC6543826 (Bioorganic chemistry, 2018)
“And” between values parts separate entries of the source, which are not always exact repeats. Equal values may be shown once. Read-outs that look alike come from different tables or passages of the source.

Legend:
ERK2 = ERK2 (Rattus norvegicus, UniProt P63086); test: in vitro radioactive kinase assay, Ets-1 phosphorylation by ERK2; assay type: biochemical
Method in brief: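 Activated rat ERK2 (2 nM) was tested with His-Ets-1 (1–138) at 28–30 °C in HEPES pH 7.5 buffer with 11 mM MgCl2, BSA and 5% DMSO. Reactions were started with [γ-32P]ATP (10 or 100 μM).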

MALME-3M = test: cells; assay type: cell-based; settings: MALME-3M, 10^−5 M, 48 h
SNB-75 = test: cells; assay type: cell-based; settings: SNB-75, 10^−5 M, 48 h
SK-MEL-28 = test: cells; assay type: cell-based; settings: SK-MEL-28, 10^−5 M, 48 h
DU-145 = test: cells; assay type: cell-based; settings: DU-145, 10^−5 M, 48 h
HCT-15 = test: cells; assay type: cell-based; settings: HCT-15, 10^−5 M, 48 h
PC-3 = test: cells; assay type: cell-based; settings: PC-3, 10^−5 M, 48 h
SNB-19 = test: cells; assay type: cell-based; settings: SNB-19, 10^−5 M, 48 h
SN12C = test: cells; assay type: cell-based; settings: 10^−5 M, 48 h
SK-MEL-5 = test: cells; assay type: cell-based; settings: SK-MEL-5, 10^−5 M, 48 h
NCI-H322M = test: cells; assay type: cell-based; settings: 10^−5 M, 48 h
SF-539 = test: cells; assay type: cell-based; settings: SF-539, 10^−5 M, 48 h
CCRF-CEM = test: cells; assay type: cell-based; settings: 10^−5 M, 48 h
JNK2 = JNK2 (Homo sapiens, UniProt P45984); test: in vitro kinase assay, GST-c-Jun; assay type: biochemical
HCT-116 = test: cells; assay type: cell-based; settings: HCT-116, 10^−5 M, 48 h
NCI-H460 = test: cells; assay type: cell-based; settings: NCI-H460, 10^−5 M, 48 h
BT-549 = test: cells; assay type: cell-based; settings: BT-549, 10^−5 M, 48 h
OVCAR-3 = test: cells; assay type: cell-based; settings: OVCAR-3, 10^−5 M, 48 h
UACC-62 = test: cells; assay type: cell-based; settings: UACC-62, 10^−5 M, 48 h
OVCAR-8 = test: cells; assay type: cell-based; settings: OVCAR-8, 10^−5 M, 48 h
HOP-62 = test: cells; assay type: cell-based; settings: HOP-62, 10^−5 M, 48 h
IGROV1 = test: cells; assay type: cell-based; settings: IGROV1, 10^−5 M, 48 h
HOP-92 = test: cells; assay type: cell-based; settings: HOP-92, 10^−5 M, 48 h
M14 = test: cells; assay type: cell-based; settings: M14, 10^−5 M, 48 h
[1] = tested on: NCI-60 panel of tumor cell lines; settings: for Average G%: average over tested NCI-60 cell lines, 10^−5 M (10 μM), 48 h
A549/ATCC = test: cells; assay type: cell-based; settings: A549/ATCC, 10^−5 M, 48 h
SF-268 = test: cells; assay type: cell-based; settings: SF-268, 10^−5 M, 48 h
T-47D = test: cells; assay type: cell-based; settings: T-47D, 10^−5 M, 48 h
U251 = test: cells; assay type: cell-based; settings: U251, 10^−5 M, 48 h
MCF7 = test: cells; assay type: cell-based; settings: MCF7, 10^−5 M, 48 h
MDA-MB-468 = test: cells; assay type: cell-based; settings: MDA-MB-468, 10^−5 M, 48 h
K-562 = test: cells; assay type: cell-based; settings: K-562, 10^−5 M, 48 h
NCI-H522 = test: cells; assay type: cell-based; settings: NCI-H522, 10^−5 M, 48 h
KM 12 = test: cells; assay type: cell-based; settings: KM 12, 10^−5 M, 48 h
UO-31 = test: cells; assay type: cell-based; settings: UO-31, 10^−5 M, 48 h
LOX IMVI = test: cells; assay type: cell-based; settings: 10^−5 M, 48 h

ERK2, sequence (P63086 whole entry): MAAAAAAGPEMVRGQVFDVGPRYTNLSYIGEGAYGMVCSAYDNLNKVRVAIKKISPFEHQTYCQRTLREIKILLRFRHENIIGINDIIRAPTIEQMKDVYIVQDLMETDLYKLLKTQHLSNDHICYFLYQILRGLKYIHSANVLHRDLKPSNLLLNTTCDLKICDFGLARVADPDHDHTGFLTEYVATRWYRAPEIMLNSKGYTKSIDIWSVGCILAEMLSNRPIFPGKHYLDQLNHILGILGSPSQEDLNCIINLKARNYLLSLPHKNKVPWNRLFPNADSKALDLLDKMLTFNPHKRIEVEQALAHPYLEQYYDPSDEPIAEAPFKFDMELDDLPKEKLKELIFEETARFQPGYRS
JNK2, sequence (P45984 whole entry): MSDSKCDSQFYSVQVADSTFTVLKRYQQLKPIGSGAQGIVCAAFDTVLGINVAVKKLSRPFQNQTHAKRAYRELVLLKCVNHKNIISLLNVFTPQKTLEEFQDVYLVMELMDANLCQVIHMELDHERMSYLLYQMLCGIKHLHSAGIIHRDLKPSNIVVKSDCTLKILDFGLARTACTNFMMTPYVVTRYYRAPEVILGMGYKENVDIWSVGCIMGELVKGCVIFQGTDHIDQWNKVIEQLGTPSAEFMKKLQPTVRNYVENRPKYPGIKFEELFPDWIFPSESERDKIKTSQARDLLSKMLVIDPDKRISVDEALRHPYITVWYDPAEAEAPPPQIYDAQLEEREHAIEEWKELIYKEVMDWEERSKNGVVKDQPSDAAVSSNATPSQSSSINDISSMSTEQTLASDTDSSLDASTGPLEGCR

Cn1c(=O)c2c(=O)c3c4c(oc3oc2c2ccccc21)C(=O)c1ccccc1C4=O [5a, 5-Methyl-5H-naphthalen[2″,3″:4′,5′]furo[3′,2′:4′,5,6]pyrano [3,2-c]quinoline-6,7,8,13-tetraone]
IC50 (ERK2; read-out: ERK2 IC50, 100 μM ATP, 10 μM Ets-1): 108000 ± 12200 nM
IC50 (ERK2; read-out: ERK2 IC50 at 100 μM ATP /10mM Ets-1, Table 4, 100 μM ATP /10mM Ets-1): > 100000 nM
Growth percent (G%) (MALME-3M): 113.29%
Growth percent (G%) (SNB-75): 101.36%
Growth percent (G%) (SK-MEL-28): 107.21%
Growth percent (G%) (DU-145): 81.38%
Growth percent (G%) (HCT-15): 94.13%
Growth percent (G%) (PC-3): 79.23%
Growth percent (G%) (SNB-19): 110.38%
Growth percent (G%) (SN12C): 125.68%
Growth percent (G%) (SK-MEL-5): 97.56%
Growth percent (G%) (NCI-H322M): 91.04%
Growth percent (G%) (SF-539): 93.83%
Growth percent (G%) (CCRF-CEM): 92.93%
ability to inhibit JNK2 (in words) (JNK2): did not show any ability to inhibit
IC50 (JNK2; read-out: JNK2 IC50, 2 μM GST-c-Jun (1–221)): > 200000 nM
Growth percent (G%) (HCT-116): 99.77%
Growth percent (G%) (NCI-H460): 108.09%
Growth percent (G%) (BT-549): 104.21%
Growth percent (G%) (OVCAR-3): 98.93%
Growth percent (G%) (UACC-62): 93.45%
Growth percent (G%) (OVCAR-8): 100.1%
Growth percent (G%) (HOP-62): 80.81%
Growth percent (G%) (IGROV1): 65.92%
Growth percent (G%) (HOP-92): 99.17%
Growth percent (G%) (M14): 98.25%
Average G% [1]: 95.45%
Growth percent (G%) (A549/ATCC): 85.17%
Growth percent (G%) (SF-268): 101.09%
Growth percent (G%) (T-47D): 83.56%
Growth percent (G%) (U251): 104.35%
Growth percent (G%) (MCF7): 76.73%
Growth percent (G%) (MDA-MB-468): 64.82%
Growth percent (G%) (K-562): 89.61%
Growth percent (G%) (NCI-H522): 78.37%
Growth percent (G%) (KM 12): 95.63%
Growth percent (G%) (UO-31): 137.02%
Growth percent (G%) (LOX IMVI): 95.89%

O=C1C(Cl)=C(c2c(O)c3c(=O)n(-c4ccccc4)c4ccccc4c3oc2=O)C(=O)c2ccccc21 [compound 6, 3-(3-Chloro-1,4-dioxo-1,4-dihydronaphthalen-2-yl)-4-hydroxy-6-phenyl-2H-pyrano[3,2-c]quinoline-2,5(6H)-dione]
effect of excess Ets-1 (100 μM) on inhibition of ERK2 (ERK2; 5 μM inhibitor, 100 μM vs 10 μM Ets-1, 100 μM ATP): did not rescue
IC50 (ERK2; ERK2 IC50, 10 μM ATP): 90 nM and 86 nM
IC50 (ERK2; ERK2 IC50, 100 μM ATP, 10 μM Ets-1): ~160 nM and 160 nM
IC50 (ERK2; ERK2 IC50 at 100 μM ATP /10mM Ets-1, Table 4, 100 μM ATP /10mM Ets-1): 160 ± 20 nM
Growth percent (G%) (MALME-3M): 42.00%
Growth percent (G%) (SNB-75): 31.77%
Growth percent (G%) (SK-MEL-28): 39.37%
Growth percent (G%) (DU-145): 34.21%
Growth percent (G%) (HCT-15): 66.56%
Growth percent (G%) (PC-3): 49.16%
Growth percent (G%) (SNB-19): 27.87%
Growth percent (G%) (SN12C): −14.11%
Growth percent (G%) (SK-MEL-5): 17.66%
Growth percent (G%) (NCI-H322M): 63.53%
Growth percent (G%) (SF-539): −5.45%
Growth percent (G%) (CCRF-CEM): 17.76%
IC50 (JNK2): 4200 ± 900 nM
ability to inhibit JNK2 (in words) (JNK2): little tendency to inhibit
Growth percent (G%) (HCT-116): 41.72%
Growth percent (G%) (NCI-H460): 33.57%
Growth percent (G%) (BT-549): 12.26%
Growth percent (G%) (OVCAR-3): 2.15%
Growth percent (G%) (UACC-62): 13.17%
Growth percent (G%) (OVCAR-8): 48.24%
Growth percent (G%) (HOP-62): 36.07%
Growth percent (G%) (IGROV1): 71.85%
Growth percent (G%) (HOP-92): 80.01%
Growth percent (G%) (M14): 44.74%
NCI Cytotoxicity Screening Average G% ([1]; Table 4, 10 μM one-dose screen): 35%
Average G% [1]: 35.49%
Growth percent (G%) (A549/ATCC): 37.73%
Growth percent (G%) (SF-268): 34.32%
Growth percent (G%) (T-47D): 4.47%
Growth percent (G%) (U251): 21.15%
Growth percent (G%) (MCF7): 51.60%
Growth percent (G%) (MDA-MB-468): −27.29%
Growth percent (G%) (K-562): 26.84%
Growth percent (G%) (NCI-H522): 19.42%
Growth percent (G%) (KM 12): 18.86%
Growth percent (G%) (UO-31): 64.18%
Growth percent (G%) (LOX IMVI): 42.99%
